In ChEMBL document CHEMBL5120805, “Autoxidation of a C2-Olefinated Dihydroartemisinic Acid Analogue to Form an Aromatic Ring: Application to Serrulatene Biosynthesis” (2022) one finds MIC data, which are given here for 27 molecules.

What all share (type): functional
The subject of test [1] is Staphylococcus aureus. The experiment in a line: Antimicrobial activity against Staphylococcus aureus JE2 ssessed as reduction in bacterial growth and measured for 24 hrs by resazurin dye based broth microdilution method. The method in brief:
(§1)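 Overnight cultures diluted to ~1 × 10^5 CFU/mL and exposed to compounds (DMSO stocks at 10 mg/mL) over 0.048–100 μg/mL final. Incubated standing in lysogeny broth at 37 °C for 24 h. Resazurin then added, 1 h further incubation, and MIC read from colour change.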

The subject of test [2] is Pseudomonas aeruginosa. In words: Antimicrobial activity against Pseudomonas aeruginosa PA14 assessed as reduction in bacterial growth and measured for 24 hrs by resazurin dye based broth microdilution method. The method in brief:
as §1

Test [3] concerns Cryptococcus neoformans. The experiment in a line: Antimicrobial activity against Cryptococcus neoformans H99 assessed as reduction in […] growth and measured for 48 hrs by resazurin dye based broth microdilution method. A digest of the protocol: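 Cells from overnight growth diluted to ~1 × 10^5 CFU/mL in sabouraud dextrose broth. Compounds from 10 mg/mL DMSO stocks tested at 0.048–100 μg/mL. Plates incubated standing at 37 °C for 48 h, then resazurin added for a further 24 h. MIC taken from colour change.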
(In general: Alamar Blue is a resazurin reagent that responds to reducing activity.)

In brackets after ≈: the same amount, converted by molar mass.

One may read the MIC as the smallest concentration in the dilution series that meets the test's criterion for growth inhibition. For `CC1C[C@@H]2OO[C@H]1[C@@H]1[C@H]([C@@H](C)C(=O)O)CC[C@@H](C)[C@@H]12` (stereo partly specified), the minimum inhibitory concentration (MIC) in test [1], in test [2] and in test [3] was above 100 µg/mL in each case.

In the case of `CC1=C[C@H]2[C@@H](C=C1)[C@H](C)CC[C@H]2[C@@H](C)CCCO`, the values for the MIC in test [1], in test [2] and in test [3] were 50 µg/mL (≈ 201 µM), above 100 µg/mL and above 100 µg/mL, respectively.

As for `Cc1ccc2c(c1)C([C@@H](C)CO)=CC[C@H]2C`, the MIC in test [1] is 100 µg/mL (≈ 462 µM); in test [2] it was above 100 µg/mL; in test [3] it was 50 µg/mL (≈ 231 µM).

In test [1], `CO[C@@H]1[C@@H](OC(N)=O)[C@@H](O)[C@H](Oc2ccc3c(O)c(NC(=O)c4ccc(O)c(CC=C(C)C)c4)c(=O)oc3c2C)OC1(C)C` [NOVOBIOCIN] registered an MIC below 0.19 µg/mL.

Turning to `C#COC(=O)[C@H](C)[C@@H]1CC[C@@H](C)[C@@H]2CCC(C)=C[C@@H]21`, the MIC in test [1], in test [2] and in test [3] was above 100 µg/mL throughout.

`CC(=O)OCCC[C@H](C)[C@@H]1CC[C@@H](C)[C@@H]2CCC(C)=C[C@@H]21`: the minimum inhibitory concentration (MIC) in test [1] is above 100 µg/mL; in test [2], above 100 µg/mL; in test [3], 12.5 µg/mL (≈ 42.7 µM).

With `C[C@@H]1CC[C@H]2[C@@H](C)C(=O)O[C@@H]3O[C@@]4(C)CC[C@@H]1[C@]32OO4` [ARTEMISININ], the MIC in test [1] was above 100 µg/mL; in test [2], above 100 µg/mL; in test [3] it was 100 µg/mL (≈ 354 µM).

Take `CC1=C[C@H]2[C@@H](CC1)[C@@H]([C@H](C)C(=O)OCc1cn(CCOCCOCCOCNS(=O)(=O)c3ccc(C4=c5cc6c7c(c5Oc5c4cc4c8c5CCCN8CCC4)CCC[N+]=7CCC6)c(S(=O)(=O)[O-])c3)nn1)CC[C@@H]2C`: the MIC in test [1], in test [2] and in test [3] was above 50 µg/mL in each case.

Consider `CC(C)=CCC[C@H](C)[C@@H]1CC[C@@H](C)c2ccc(C)cc21`, for which the MIC in test [1], in test [2] and in test [3] was above 100 µg/mL each time.

`CC(C)=CC=C[C@H](C)[C@@H]1CC[C@@H](C)c2ccc(C)cc21`: the minimum inhibitory concentration (MIC) in test [1], in test [2] and in test [3] was above 100 µg/mL in each case.

On to `C[C@@H]1[C@H](O)[C@@H](C)/C=C/C=C/C=C/C=C/C=C/C=C/C=C/[C@H](O[C@@H]2O[C@H](C)[C@@H](O)[C@H](N)[C@@H]2O)C[C@@H]2O[C@](O)(C[C@@H](O)C[C@@H](O)[C@H](O)CC[C@@H](O)C[C@@H](O)CC(=O)O[C@H]1C)C[C@H](O)[C@H]2C(=O)O` [AMPHOTERICIN B], for which, in test [3], the MIC was below 0.048 µg/mL.

For the molecule `COC=C[C@H](C)[C@@H]1CC[C@@H](C)[C@@H]2CCC(C)=C[C@@H]21` (mixture of isomers), the figures for the MIC in test [1], in test [2] and in test [3] were 12.5 µg/mL, above 100 µg/mL and 50 µg/mL, respectively.

Consider GENTAMICIN, for which the MIC in test [1] was determined as 6.25 µg/mL; in test [2], 0.39 µg/mL; in test [3], 6.25 µg/mL.

On to `Cc1ccc2c(c1)[C@H]([C@@H](C)C=O)CC[C@H]2C`, for which the minimum inhibitory concentration (MIC) was above 100 µg/mL in test [1], above 100 µg/mL in test [2] and 100 µg/mL (≈ 462 µM) in test [3].

Regarding `Cc1ccc2c(c1)[C@H]([C@@H](C)CO)CC[C@H]2C`, the MIC was above 100 µg/mL in test [1], above 100 µg/mL in test [2] and at least 100 µg/mL in test [3].

Turning to `COC=CC[C@H](C)[C@@H]1CC[C@@H](C)[C@@H]2CCC(C)=C[C@@H]21` (mixture of isomers), the MIC in test [1], in test [2] and in test [3] was above 100 µg/mL each time.

For `CC1=CC2=C([C@@H](C)C(=O)O)CC[C@@H](C)[C@@H]2CC1`, the MIC in test [1], in test [2] and in test [3] was above 100 µg/mL in each case.

In the case of `Cc1ccc2c(c1)[C@H]([C@@H](C)C(=O)O)CC[C@H]2C`, the MIC in test [1] is above 100 µg/mL; in test [2], above 100 µg/mL; in test [3] it was 100 µg/mL (≈ 430 µM).

`CC1=C[C@H]2[C@@H](CC1)[C@H](C)CC[C@H]2[C@@H](C)CCCO`: the MIC in test [1] was 12.5 µg/mL (≈ 49.9 µM); in test [2] it was above 100 µg/mL; in test [3], above 100 µg/mL.

For the molecule `CC1=C[C@H]2[C@@H](C=C1)[C@H](C)CC[C@H]2[C@@H](C)C=O`, the MIC in test [1], in test [2] and in test [3] was above 100 µg/mL throughout.

With `O=C(O)c1cn(C2CC2)c2cc(N3CCNCC3)c(F)cc2c1=O` [CIPROFLOXACIN], the results for the MIC in test [1] and in test [2] were 12.5 µg/mL (≈ 37.7 µM) and below 0.04 µg/mL, respectively.

As to `CC1=C[C@H]2[C@@H](CC1)[C@H](C)CC[C@H]2[C@@H](C)C(=O)O`, the MIC is 100 µg/mL (≈ 423 µM) in test [1], above 100 µg/mL in test [2] and 25 µg/mL (≈ 106 µM) in test [3].

As to `CC1=C[C@H]2[C@@H](CC1)[C@H](C)CC[C@H]2[C@@H](C)CCC=O`, the MIC in test [1], in test [2] and in test [3] was above 100 µg/mL throughout.

With `CC1=C[C@H]2[C@@H](C=C1)[C@H](C)CC[C@H]2[C@@H](C)CO`, the MIC is 50 µg/mL (≈ 227 µM) in test [1], above 100 µg/mL in test [2] and 25 µg/mL (≈ 113 µM) in test [3].

With `CC1=C[C@H]2[C@@H](CC1)[C@H](C)CC[C@H]2[C@@H](C)C=O`, the MIC in test [1] was above 100 µg/mL; in test [2] it was above 100 µg/mL; in test [3] it was 12.5 µg/mL (≈ 56.7 µM).

On to `CC1=C[C@H]2[C@@H](C=C1)[C@H](C)CC[C@H]2[C@@H](C)C(=O)O`, for which the MIC in test [1] was above 100 µg/mL; in test [2], above 100 µg/mL; in test [3] it was 100 µg/mL (≈ 427 µM).

Regarding `CC(=O)OCCC[C@H](C)[C@@H]1CC[C@@H](C)[C@@H]2C[C@@H](O)C(C)=C[C@@H]21`, the figures for the MIC in test [1], in test [2] and in test [3] were above 100 µg/mL, above 100 µg/mL and 25 µg/mL (≈ 81 µM), respectively.
